From ChEMBL document CHEMBL1141348, “Cytotoxic cardenolide glycosides of Roupellina (Strophanthus) boivinii from the Madagascar rainforest” (J Nat Prod, 2007)

test system: A2780; experiment: Antiproliferative activity against human A2780 cells; format: functional, cell-based
Summary of the method: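 Growth inhibition of the drug-sensitive human ovarian cancer line A2780, measured at Virginia Polytechnic Institute and State University. IC50 is the concentration that inhibited 50% of cell growth. Actinomycin D was the positive control.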

Question: With C[C@H]1[C@@H](O[C@H]2CC[C@@]3(C)[C@@H](CC[C@@H]4[C@@H]3CC[C@]3(C)[C@@H](C5=CC(=O)OC5)CC[C@]43O)C2)O[C@@H](C)[C@@H](O)[C@H]1O as the compound, how does the IC50 read?
Answer: Its IC50 is 150 nM.

Question: How did the IC50 turn out when C[C@H]1O[C@@H](O[C@H]2CC[C@@]3(C=O)[C@@H](CC[C@@H]4[C@@H]3CC[C@]3(C)[C@@H](C5=CC(=O)OC5)CC[C@]43O)C2)C[C@H](O)[C@H]1O was run?
Answer: Its IC50 is 150 nM.

Question: For CO[C@H]1[C@@H](O)[C@H](O[C@H]2CC[C@@]3(C)[C@@H](CC[C@@H]4[C@@H]3CC[C@]3(C)[C@@H](C5=CC(=O)OC5)CC[C@]43O)C2)O[C@@H](C)[C@@H]1O[C@@H]1O[C@H](CO)[C@@H](O)[C@H](O)[C@H]1O, which IC50 is on record?
Answer: Its IC50 is 150 nM.

Question: How did the IC50 turn out when C[C@H]1O[C@@H](O[C@H]2CC[C@@]3(C=O)[C@@H](CC[C@@H]4[C@@H]3CC[C@]3(C)[C@@H](C5=CC(=O)OC5)CC[C@]43O)C2)C[C@H](O)[C@H]1O[C@@H]1O[C@H](CO)[C@@H](O)[C@H](O)[C@H]1O [BOIVINIDE D] was run?
Answer: Its IC50 is 290 nM.

Question: For CO[C@H]1C[C@H](O[C@H]2CC[C@@]3(C=O)[C@@H](CC[C@@H]4[C@@H]3CC[C@]3(C)[C@H](C5=CC(=O)OC5)CC[C@]43O)C2)O[C@H](C)[C@@H]1O[C@@H]1O[C@H](CO)[C@@H](O)[C@H](O)[C@H]1O [BOIVINIDE C], which IC50 is on record?
Answer: The IC50 was 2900 nM.

Question: How did the IC50 turn out when CO[C@H]1C[C@H](O[C@H]2CC[C@@]3(C=O)[C@@H](CC[C@@H]4[C@@H]3CC[C@]3(C)[C@@H](C5=CC(=O)OC5)CC[C@]43O)C2)O[C@H](C)[C@@H]1O[C@@H]1O[C@H](CO)[C@@H](O)[C@H](O)[C@H]1O [BOIVINIDE B] was run?
Answer: The IC50 was 660 nM.

Question: With CO[C@H]1C[C@H](O[C@H]2CC[C@@]3(C=O)[C@@H](CC[C@@H]4[C@@H]3CC[C@]3(C)[C@H](C5=CC(=O)OC5)CC[C@]43O)C2)O[C@H](C)[C@@H]1O as the compound, how does the IC50 read?
Answer: Its IC50 is 3700 nM.

Question: Which IC50 does the source give for CO[C@H]1[C@@H](O[C@@H]2O[C@H](CO)[C@@H](O)[C@H](O)[C@H]2O)[C@@H](C)O[C@@H](O[C@H]2CC[C@@]3(C=O)[C@@H](CC[C@@H]4[C@@H]3CC[C@]3(C)[C@@H](C5=CC(=O)OC5)CC[C@]43O)C2)[C@@H]1OC(C)=O [BOIVINIDE F] here?
Answer: The IC50 was 540 nM.

Question: For CO[C@@H]1[C@@H](O)[C@H](O[C@H]2CC[C@@]3(C=O)[C@@H](CC[C@@H]4[C@@H]3CC[C@]3(C)[C@@H](C5=CC(=O)OC5)CC[C@]43O)C2)O[C@H](C)[C@@H]1O[C@@H]1O[C@H](CO)[C@@H](O)[C@H](O)[C@H]1O [BOIVINIDE A], which IC50 is on record?
Answer: The IC50 was 170 nM.
